# From PubChem BioAssay
# TCR CD3 inh: inhibitors of human TCR-CD3 interaction, primary screen, biochemical, fluorescence, TAMRA-labeled TCR probe; T-cell receptor (TCR); inhibition, % at 9.4 µM; 0.37% of 360,000 active; AID 651800, 2012; in the data active means inhibition above about 19%;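 further: recombinant mutant TCR 2C K166C tagged with TAMRA read by polarization; 0% = receptor in buffer alone and 100% = receptor with positive control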
# mABHD4 FP: ABHD4 inhibitors, primary screen, biochemical, fluorescence polarization, mouse | (Lyso)-N-acylphosphatidylethanolamine lipase (Mus musculus), Q8VD66 | inhibition, % at 8.92 µM | 0.54% of 370,000 active | purified mABHD4, FP-Rh probe fluorescence polarization;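 active means inhibition exceeding the mean over every tested compound plus 3 SD, cut at about 30% in these data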;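 further: 0% = plate median of compound wells and 100% = S159A mutant with DMSO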
# Target sequence (Q8VD66 whole entry, looked up): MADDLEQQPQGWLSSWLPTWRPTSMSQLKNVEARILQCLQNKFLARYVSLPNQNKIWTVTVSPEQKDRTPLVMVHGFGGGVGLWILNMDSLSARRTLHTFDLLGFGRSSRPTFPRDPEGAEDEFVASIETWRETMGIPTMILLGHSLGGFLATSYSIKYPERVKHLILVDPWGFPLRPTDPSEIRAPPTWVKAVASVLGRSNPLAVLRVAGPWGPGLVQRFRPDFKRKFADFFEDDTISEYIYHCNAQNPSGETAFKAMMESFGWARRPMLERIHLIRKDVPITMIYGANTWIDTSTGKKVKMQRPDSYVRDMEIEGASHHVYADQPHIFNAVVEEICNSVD
#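 System: mouse ABHD4 enzyme, wild type / Medium: HEPES pH 7.0, NaCl, Pluronic buffer / Reagent: FP-Rh activity-based fluorescent probe / Control set: S159A mutant high control, sample median low control / Detection: fluorescence polarization with parallel and perpendicular emission, 525/598 nm / Schedule: 45 min + 60 min at 25 °C / Compound dosing: 8.92 µM, single dose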
# LEDGF integ inh: blockers of LEDGF/p75-dependent integrase strand transfer – biochemical, TR-FRET, high throughput, primary screen; HIV-1 integrase (with human LEDGF/p75); TR-FRET IN-LEDGF/p75 DNA integration, Eu/Cy5; inhibition, % at 3.7 µM; 0.64% of 370,000 active; AID 743269, 2014;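 active means inhibition above the screen-wide mean plus 3 SD, cut at about 13% in these data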;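 further: signal is the Cy5 over europium emission ratio at 671 and 618 nm; 0% = plate median of compound wells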
# SIAE primary: human SIAE inhibitors, primary screen, biochemical, fluorescence polarization, FP-Rh probe, 1536-well HTS; Sialate O-acetylesterase (Homo sapiens), Q9HAT2; SIAE FP-Rh probe binding; inhibition, % at 9.66 µM; 0.69% of 370,000 active; AID 1053197, 2014;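 active means inhibition above a cutoff: mean of compounds within the control limits plus 3 SD of those, cut at about 17% in these data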;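 further: 0% = plate median of compound wells and 100% = probe without SIAE protein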
# HTRA1 inh: HTRA1 serine protease inhibitors, primary screen, biochemical, fluorescence polarization, HTS; Q92743; recombinant HTRA1, FP-rhodamine activity-based probe; inhibition, % at 5.96 µM; 0.5% of 340,000 active; AID 504803, 2011; in the data active means inhibition above about 36%;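 further: 0% = enzyme with DMSO and 100% = wells lacking enzyme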
# TDP2 absorb: human TDP2 enzyme inhibitors, primary screen, biochemical, epi absorbance, recombinant enzyme; Tyrosyl-DNA phosphodiesterase 2 (Homo sapiens), O95551; T5PNP hydrolysis, p-nitrophenol absorbance 415 nm; inhibition, % at 12.8 µM; 0.34% of 370,000 active; AID 720702, 2013;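 active means inhibition above the mean of all tested compounds plus 3 SD, set per campaign, cut at about 25% in these data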;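 further: 0% = DMSO with enzyme and 100% = buffer with substrate but no TDP2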
#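 System – recombinant human TDP2 · Amount – 120 nM TDP2 per well · Buffer or medium – Mg2+-containing Tris-HCl buffer, pH 7.5 · Reagent – T5PNP substrate, 5 mM · Dosing – 12.8 µM single point, 1% DMSO · Incubation – 2 h at 37 °C · Measured by – epi absorbance · Read-out basis – percent inhibition · Benchmarks – high control without enzyme, low control DMSO plus TDP2 · Repeats – singlicate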
# SIAE confirm: human SIAE inhibitors, retest, confirmation, biochemical, fluorescence polarization, FP-Rh probe, triplicate; inhibition, % at 9.66 µM; shares compounds with SIAE primary; 13% of 2,300 active; SIAE FP-Rh activity-based probe; AID 1117263, 2014;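 active means mean inhibition of the replicates above the hit cutoff set in the primary screen, cut at about 17% in these data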;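 further: 0% = SIAE with DMSO and probe and 100% = probe without SIAE; inhibitors lower polarization as more probe stays unbound to SIAE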
# Active calls of the source: *; · = not tested or not shown. An excerpt weighted towards active compounds, which were near 2.2% of everything screened.
SMILES,TCR CD3 inh,mABHD4 FP,LEDGF integ inh,SIAE primary,HTRA1 inh,TDP2 absorb,SIAE confirm
Clc1ccc(N2CCCCCC2)nn1,-2,-6,0,18*,0,3,-7
Cc1nc(SCC(=O)N2CCN(C(=O)c3cccs3)CC2)c2c(C)c(C)sc2n1,-10,-3,-7,17*,2,-12,0
Cc1ccc(Cl)cc1NC(=O)CN1C(=O)NC2(CCCCCC2)C1=O,19,8,-1,45*,-7,2,2
CCCCC(=O)Nc1ccc(N2CCN(c3ccc(F)cc3)CC2)cc1,-6,4,6,7,0,1,·
O=C(N/N=C/c1ccoc1)c1ccccc1,1,-5,2,3,-3,-1,·
COc1ccc(/C=C/C(=O)c2ccc([N+](=O)[O-])o2)cc1OC,-1,-1,0,1,·,2,·
Oc1ccc(-c2nnc(-c3ccc(O)cc3)nn2)cc1,4,23,0,1,13,-10,·
CCOc1cc(N(CC)CC)ccc1/C=C(/C#N)c1nc2ccccc2[nH]1,-7,15,-3,27*,10,2,6
Cn1ccc2c(N3CCCC3)cc3c(c21)C1CCC3O1 (configuration not stated),5,22,6,20*,·,6,-1
CCOC(=O)c1sc2ccc(S(=O)(=O)N3CCCCC3)cc2c1N,4,-10,-2,21*,-18,-5,-2
CCOc1ccc(CN2C(=O)c3ccccc3C2=O)cc1C(=O)N1CCC(C(N)=O)CC1,1,4,2,22*,-3,9,5
COc1cc([N+](=O)[O-])c(OC)cc1Nc1ccccc1C(=O)O,1,8,-2,-3,·,4,·
COc1ccc(Br)cc1/C=N/N1C(=O)CSC1=S,0,3,1,-3,-11,11,·
Cc1cccc(C(=O)NNC(=O)c2c(O)c3ccccc3n(C)c2=O)c1,15,-1,-3,-5,2,-2,·
CCNC(=O)N1c2ccc(OCC)cc2C(C)=CC1(C)C,1,9,7,3,7,11,·
COc1ccc(Nc2cc(C)c3cc([N+](=O)[O-])ccc3n2)cc1,-5,26,-1,24*,5,11,2
Cc1ccc(NC(=O)CSc2nccn2Cc2ccccc2)cc1C,1,0,-3,18*,-22,-1,3
O=C(CSc1nc2ccccc2o1)NC1CCCC1,-7,3,-9,0,3,-7,·
COc1ccc(N(CC(=O)NCCSCc2c(F)cccc2Cl)S(C)(=O)=O)cc1OC,·,·,·,·,-4,·,·
S=C(Nc1ccccc1Br)OCCN1CCCC12CCC(c1ccccc1)CC2 (configuration not stated),·,5,1,-4,·,7,·
COc1ccc(NC(=S)Nc2ccc3nc(C)c(C)nc3c2)cc1,-9,4,-3,0,10,0,·
OCC1OC(n2cnc3c(/C=C(\O)c4ccccc4)ncnc32)C(O)C1O (configuration not stated),6,0,3,-6,-1,-14,·
CC(COc1ccccc1C#N)CN1CCC(C(O)(c2ccccc2)c2ccccc2)CC1 (configuration not stated),·,8,-1,-2,·,-3,·
COc1cc(CNCCN2CCOCC2)ccc1OCc1cccc(Cl)c1,-15,2,6,17*,9,8,-6
COc1ccccc1/C=C/CN1CCCC(CO)(CCc2ccccc2)C1 (configuration not stated),-3,-7,2,2,-23,-10,·
SMILES,TCR CD3 inh,mABHD4 FP,LEDGF integ inh,SIAE primary,HTRA1 inh,TDP2 absorb,SIAE confirm
O=C(O)c1cccc(NC2=C(n3nnc4ccccc43)C(=O)c3ccccc3C2=O)c1,2,-1,5,4,5,22,·
COc1ccc(-c2nc3cccc(C)n3c2NCc2ccco2)cc1OC,1,2,2,25*,10,-17,4
CCOC(=O)C1=C(COC(=O)COc2ccc(OCC)cc2)NC(=O)NC1C (configuration not stated),6,0,2,0,2,19,·
COC(=O)[C@H](C(C)C)N(Cc1cn(CC2CCCCC2)nn1)S(=O)(=O)c1ccc(F)cc1Br,·,-2,4,7,·,-9,·
CC(C)c1ccc(NC(=S)Nc2cccc3ccccc23)cc1,1,-1,0,18*,-6,8,5
COc1ccccc1N1CCN(/N=C/c2cc(OC)c(O)c(OC)c2)CC1,-8,7,-1,20*,2,8,-2
COc1ccc(NC(=O)c2cccc(N3C(=O)c4ccc(C(=O)Nc5ccc(OC)c(O)c5)cc4C3=O)c2)cc1O,1,20,-2,23*,4,-16,5
C#CCN(C[C@H]1[C@H](OC(=O)NCCCCCC)[C@H](OC(=O)NCCCCCC)CN(C(=O)OC(C)C)N1C(=O)OC(C)C)S(=O)(=O)c1ccc(C)cc1,-2,-7,-1,-8,·,-4,·
Cc1ccc(S(=O)(=O)n2nc(OC(=O)C3CCCCC3)cc2N)cc1,1,1,-1,36*,4,-7,38*
CN(C(=O)c1ccccc1OCC(=O)Nc1ccc(Br)cc1)c1ccccc1,·,-11,-1,-15,·,-6,·
COCN(C#N)c1nc(OC)nc(OC)n1,0,4,1,4,0,2,·
O=C(NCCOc1ccccc1)C1=CC=CN2CCS(=O)(=O)N=C12,3,6,-2,2,8,-2,·
CS(=O)(=O)N1CCN(c2ccc(NC(=S)NC(=O)c3ccccc3[N+](=O)[O-])cc2)CC1,3,1,0,20*,6,-15,-1
O=C(Nc1ccc(F)c(Cl)c1)Nc1csc2ccccc12,3,-4,-2,23*,-13,-6,-11
CN(C(=O)c1ccccn1)c1nnc(-c2cccnc2)s1,2,-8,0,7,-1,21,·
O=C(Nc1cccnc1)c1ccc(CSc2ccc(Cl)cc2)o1,0,-5,-1,-3,·,-1,·
COc1ccc(Nc2nc(N)c([N+](=O)[O-])c(NCc3ccccc3)n2)cc1,3,-2,7,24*,-1,8,5
O=C(c1ccccc1)C12COc3ccccc3C1ON=C2c1ccccc1 (configuration not stated),5,5,1,4,·,2,·
